pKd: −log10 of the molar value. Active and inactive are the calls of the source. The rule behind the calls is not given here.
Key:
[1] = tested on: Mus musculus; experiment: Induction of glucagon levels in lean C57BL/6J mouse at 80 mg/kg, ip after 30 to 120 mins post injection by ELISA; format: functional, organism-based
Outline: (§1)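 Male lean C57BL/6J mice received 80 mg kg−1 i.p. (n = 5) or PBS. At 30 or 120 min, heparinized blood was taken from tail or eye socket and spun to plasma. Insulin (5 μL plasma), C-peptide, glucagon, beta-endorphin and TNF alpha (10 μL each) were measured by ultrasensitive ELISA. Mean ± SEM, two-tailed t test.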

[2] = tested on: Mus musculus; experiment: Effect on glucose levels in lean C57BL/6J mouse at 80 mg/kg, ip administered 30 min prior to glucose stimulation measured up to 120 min […]; format: ADME, organism-based; conditions: in vivo
[3] = Selectivity ratio of IC50 for ACE (unknown origin) to IC50 for mouse His-tagged IDE (42 to 1019 residues)
[4] = molecular target: Insulin-degrading enzyme (Homo sapiens) (UniProt P14735); experiment: Inhibition of IDE (unknown origin)-mediated FITC-insulin degradation in rat skeletal muscle cells at 100 uM after 10 mins at 310 K by DAPI-staining based fluorescent inverted microscopic imaging analysis; format: cell-based
Outline: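 Rat skeletal muscle cells on coverslips were given 100 nM wild-type IDE and 100 μM peptide for 10 min at 310 K, then FITC-insulin for a further 10 min. Cells were washed, fixed in 4% paraformaldehyde, stained with DAPI and imaged by fluorescent inverted microscopy. Repeated three times.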

[5] = molecular target: Insulin-degrading enzyme (Homo sapiens, UniProt P14735, E111Q); experiment: Binding affinity to IDE E111Q mutant (unknown origin) using N-terminal FITC-labeled compound after 2 hrs in absence of light at 298 K by fluorescence polarization assay
Outline: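 IDE-E111Q was titrated against 20 nM FITC-labelled peptide in 20 mM Tris-HCl pH 8.0, 50 mM NaCl, 1 mM TCEP and incubated 2 h at 277 K in the dark. Polarization was read at 298 K (ex 480, em 535 nm) and plotted against IDE concentration. Three independent experiments, each in duplicate.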

[6] = tested on: Mus musculus; experiment: Effect on basal TNFalpha levels in lean C57BL/6J mouse at 80 mg/kg, ip after 30 to 120 mins post injection by ELISA; format: ADME, organism-based; conditions: in vivo; outline: as §1
[7] = Tmax in lean C57BL/6J mouse at 100 mg/kg, ip by LC-MS analysis; format: ADME, organism-based; conditions: in vivo
Outline: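 Male lean C57BL/6J mice, 13–15 weeks old, given one i.p. dose of 100 mg kg−1 (n = 5). Tail or eye-socket blood was taken from 20 min to 43 h and spun to plasma. 30 μL plasma was mixed with 100 μL 10% TCA in H2O/CH3CN (1:1) and chilled at 277 K for 15 min. After centrifugation the peptide left in the supernatant was quantified by LC–MS. Two independent experiments.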

[8] = Drug uptake in human HeLa cells at 5 uM using FITC-labeled compound after 2 hrs at 310 K by trypan blue-fluorescence based FACS analysis; format: ADME, cell-based
Outline: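 HeLa cells were grown overnight in DMEM with 10% FBS, then given 5 μM FITC-labelled peptide in FBS-free medium for 2 h at 310 K. Cells were washed with PBS and 0.4% trypan blue, trypsinized and washed. Mean fluorescence was measured by flow cytometry with gated cell counts. Three independent experiments.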

[9] = Drug uptake in human HeLa cells at 5 uM using FITC-labeled compound after 2 hrs at 310 K by DAPI-staining based confocal microscopy; format: ADME, cell-based
[10] = tested on: Mus musculus; experiment: Induction of insulin levels in lean C57BL/6J mouse at 80 mg/kg, ip after 30 to 120 mins post injection by ELISA; format: functional, organism-based; outline: as §1
[11] = Selectivity ratio of IC50 for NEP (unknown origin) to IC50 for mouse His-tagged IDE (42 to 1019 residues)
[12] = tested on: Mus musculus; experiment: Effect on basal c-peptide levels in lean C57BL/6J mouse at 80 mg/kg, ip after 30 to 120 mins post injection by ELISA; format: ADME, organism-based; conditions: in vivo; outline: as §1
[13] = tested on: Mus musculus; experiment: Toxicity in lean C57BL/6J mouse assessed as behavioral changes at 80 mg/kg, ip; format: organism-based; conditions: in vivo
Outline: (§2)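 Male lean C57BL/6J mice (13–15 weeks) received 80 mg kg−1 i.p. or PBS vehicle (n = 6 each). Behaviour and body weight were monitored.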

[14] = Absolute bioavailability in lean C57BL/6J mouse at 100 mg/kg, ip by LC-MS analysis; format: ADME, organism-based; conditions: in vivo
Outline: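 Mice received the peptide by orbital i.v. injection (taken as 100%) or by i.p. injection. Plasma was sampled from 20 min to 43 h, TCA-precipitated and analysed by LC–MS. Fabc% = (AUCip × Div)/(AUCiv × Dip) × 100%. Two independent experiments.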

[15] = Drug uptake in brain parenchyma of lean C57BL/6J mouse at 80 mg/kg, iv using FITC-labeled compound by two-photon microscopic analysis; conditions: in vivo
[16] = tested on: Mus musculus; experiment: Anti-diabetic activity in DIO C57BL/6J mouse model assessed as reduction in glucose levels at 80 mg/kg, ip administered 30 min prior to glucose stimulation […] by GTT; format: functional, organism-based
[17] = Selectivity ratio of IC50 for ECE-1 (unknown origin) to IC50 for mouse His-tagged IDE (42 to 1019 residues)
[18] = tested on: Mus musculus; experiment: Toxicity in lean C57BL/6J mouse assessed as body weight change at 80 mg/kg, ip after 3 days; format: organism-based; conditions: in vivo, 72 h; outline: as §2
[19] = tested on: Mus musculus; experiment: Effect on basal beta-endrophins levels in lean C57BL/6J mouse at 80 mg/kg, ip after 30 to 120 mins post injection by ELISA; format: ADME, organism-based; conditions: in vivo; outline: as §1
[20] = tested on: HeLa; experiment: Cytotoxicity against human HeLa cells assessed as reduction in cell viability at <300 uM after 24 hrs at 310 K by MTT assay; format: cell-based
Outline: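 HeLa cells were grown overnight in DMEM with 10% FBS, then exposed to serial dilutions starting at 300 μM in medium with 5% FBS for 24 h at 310 K under 5% CO2. MTT was added for a further 4 h and formazan absorbance read at 490 nm. Three independent experiments in duplicate.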

[21] = molecular target: Insulin-degrading enzyme (Homo sapiens) (UniProt P14735); experiment: Inhibition of IDE (unknown origin) assessed as potentiation of insulin-induced AKT phosphorylation in rat skeletal muscle cells at 100 uM preincubated for 10 mins followed insulin addition measured by Western blot analysis; format: cell-based
Outline: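 Rat skeletal muscle cells were treated with 100 nM IDE plus peptide, for 10 min or at time points up to 24 h with 100 μM. Insulin (10 nM) was then added for 10 min. RIPA lysates were run on 10% SDS-PAGE and blotted for pAKT and AKT with GAPDH as loading control. Densitometry on three regions, two-tailed t test.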

Insulin-degrading enzyme (Homo sapiens), sequence (P14735 whole entry): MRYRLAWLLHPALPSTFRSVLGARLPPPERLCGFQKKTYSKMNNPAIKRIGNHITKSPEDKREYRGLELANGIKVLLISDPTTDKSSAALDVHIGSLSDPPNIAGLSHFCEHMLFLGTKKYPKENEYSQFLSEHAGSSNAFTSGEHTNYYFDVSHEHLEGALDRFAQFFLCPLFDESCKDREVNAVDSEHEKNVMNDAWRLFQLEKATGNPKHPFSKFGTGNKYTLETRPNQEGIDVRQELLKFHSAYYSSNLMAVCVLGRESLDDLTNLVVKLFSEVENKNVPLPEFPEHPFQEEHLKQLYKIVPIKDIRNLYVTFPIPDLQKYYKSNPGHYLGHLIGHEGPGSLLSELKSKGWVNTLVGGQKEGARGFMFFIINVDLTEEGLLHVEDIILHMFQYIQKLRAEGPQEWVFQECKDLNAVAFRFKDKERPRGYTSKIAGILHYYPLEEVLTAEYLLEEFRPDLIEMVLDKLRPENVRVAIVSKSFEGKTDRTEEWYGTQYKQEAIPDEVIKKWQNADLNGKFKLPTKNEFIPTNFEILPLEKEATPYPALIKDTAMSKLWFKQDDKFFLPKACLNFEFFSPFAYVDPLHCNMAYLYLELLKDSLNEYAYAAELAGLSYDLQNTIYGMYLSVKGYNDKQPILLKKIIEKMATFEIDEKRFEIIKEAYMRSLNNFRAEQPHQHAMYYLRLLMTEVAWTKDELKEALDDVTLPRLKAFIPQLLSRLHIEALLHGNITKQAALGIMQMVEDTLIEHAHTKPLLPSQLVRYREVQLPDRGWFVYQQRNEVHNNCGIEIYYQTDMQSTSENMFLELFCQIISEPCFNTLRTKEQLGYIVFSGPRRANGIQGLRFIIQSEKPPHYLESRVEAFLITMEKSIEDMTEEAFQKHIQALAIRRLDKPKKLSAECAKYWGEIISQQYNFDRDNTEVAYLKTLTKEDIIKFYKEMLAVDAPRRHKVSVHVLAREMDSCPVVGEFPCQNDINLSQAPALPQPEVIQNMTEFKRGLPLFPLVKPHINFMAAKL
Insulin-degrading enzyme, sequence (P14735 whole entry E111Q): as the sequence (P14735 whole entry) above, with E111Q counted along it

For `CC(=O)N[C@@H](CCC(=O)O)C(=O)N[C@@H](Cc1c[nH]c2ccccc12)C(=O)N[C@@H](CCCNC(=N)N)C(=O)N[C@@H](Cc1ccccc1)C(=O)N[C@H]1CC(=O)NC[C@@H](C(=O)N[C@@H](CC(C)C)C(=O)N[C@@H](Cc2ccc(O)cc2)C(=O)N[C@@H](CC(C)C)C(=O)N[C@H](C(=O)N[C@@H](CS)C(=O)NCC(N)=O)C(C)C)NC(=O)[C@H](CCC(=O)O)NC(=O)[C@@H]2CCCN2C(=O)[C@H]2CCCN2C(=O)CNC1=O`, the Activity [1] was “Active”, the Activity [2] was “Non-Toxic” and the Ratio IC50 [3] was > 1000. For the same compound, the inhibition [4] was “Active”, the pKd [5] was 7.66 and the Activity [6] was “Non-Toxic”. The Tmax [7] was 1.4 h, the Drug uptake [8] was “Active” and the Drug uptake [9] was “Active”. For the same compound, the Activity [10] was “Active”, the Ratio IC50 [11] was > 1000 and the Activity [12] was “Non-Toxic”. The Activity [13] was “Non-Toxic”, the bioavailability [14] was 83.5% and the Drug uptake [15] was “Not Active”. The Activity [16] was “Active”, the Ratio IC50 [17] was > 1000 and the Activity [18] was “Non-Toxic”. The Activity [19] was “Non-Toxic”, the Activity [20] was “Non-Toxic” and the inhibition [21] was “Active”.
